# Assay results gathered from unrelated publications.
# Compare with care: the assays were run in different laboratories.
# Target: Calcium/calmodulin-dependent protein kinase kinase 1 (CAMKK1, Homo sapiens, UniProt Q8N5S9)
Compound,assay,setting,endpoint,value
O=C(Nc1cnn(-c2csc(C(=O)NC3COC3)c2)c1)Nc1c(F)cccc1Cl,"enzyme activity, inhibitor",5 µM,remaining activity,93.7%
O=c1nc(-c2ccccn2)sc2ccccc12,"binding, competition with immobilised ligand",1 µM,remaining binding,96%
Cn1c2c(Cl)c(Cl)ccc2c2cc(N)[nH]c(=O)c21,"thermal stability, DSF",10 µM,ΔTm,0.7 °C
CN(c1ncccc1CNc1nc(Nc2ccc3c(c2)CC(=O)N3)ncc1C(F)(F)F)S(C)(=O)=O,"enzyme activity, inhibitor",1 µM,inhibition,46%
CCCOc1ccc([C@H]2[C@H](C(=O)O)[C@@H](c3ccc4c(c3)OCO4)CN2CC(=O)Nc2c(CC)cccc2CC)cc1,"cell-free assay, competition with immobilised ligand",1 µM,remaining binding,86%
CC(C)(O)[C@H]1CC[C@H](Nc2ccc3ncc(-c4cccc(C(F)(F)F)c4)n3n2)CC1,"enzyme activity, inhibitor",1 µM,remaining activity,91.8%
CCCCNc1ncc2c(-c3ccc(F)cc3)nn(C[C@H]3CC[C@H](N)CC3)c2n1,"target engagement in cells, inhibitor, chemoproteomics",20 mM,inhibition,20.6%
Cn1c2c(Cl)c(Cl)ccc2c2cn[nH]c(=O)c21,"thermal stability, DSF",10 µM,ΔTm,0.5 °C
CN1CC(Oc2cnc(C#N)cc2-c2ccn3nc(NC(=O)C4CC4)cc3c2)C1,"enzyme activity, inhibitor",1 µM,inhibition,3%
O=C1NC(=O)c2cc(Nc3ccc(F)cc3)c(Nc3ccc(F)cc3)cc21,cell-free assay,0.5 µM,remaining signal,90.2%
COc1cccc2c(NCc3ccccc3)nc(-n3c(N)nc4ccccc43)nc12,"target engagement in cells, inhibitor, chemoproteomics",20 mM,inhibition,-24.9%
Cc1nc(N2CC[C@@H](O)C2)ncc1-c1cc(C(F)(F)F)cc2[nH]ncc12,"binding, competition with immobilised ligand",1 µM,remaining binding,100%
Oc1ccc(-c2nc(-c3ccncc3)c(-c3ccc(F)cc3)[nH]2)cc1,cell-free assay,0.5 µM,remaining signal,123%
COc1ccc2c(c1)O[C@H](c1ccc(OC)c(OC)c1)C[C@@H]2NC(=O)C1(c2ccc3c(c2)OC(F)(F)O3)CC1,"cell-free assay, competition with immobilised ligand",1 µM,remaining binding,100%
N#CCCc1ccc2c(c1)-c1[nH]c3ccc([N+](=O)[O-])cc3c1CC(=O)N2,cell-free assay,0.5 µM,remaining signal,86.7%
Cn1c2c(c3ccc(Cl)c(Cl)c31)C(C#N)C(C)(C)NC2=O (stereo not drawn),"thermal stability, DSF",10 µM,ΔTm,2.6 °C
CN(c1ccnc(CNc2nc(Nc3ccc4c(c3)CC(=O)N4)ncc2C(F)(F)F)n1)S(C)(=O)=O,"cell-free assay, competition with immobilised ligand",1 µM,remaining binding,90%
COc1cc(Cl)c(C(=O)N[C@@H](CN[C@H]2CC[C@@H](N)CC2)Cc2ccc(C#N)cc2)cc1-c1ccc(CN[C@H](C)c2ccc(C)cc2)o1,"enzyme activity, inhibitor",1 µM,remaining activity,100%
